Most compounds without a hit are left out; they make up all but 9.8% or so of the library.
WT yeast gro inh: growth inhibition of WT yeast, mitochondrial fusion screen; inhibition, % at 10 µM; 190,000 compounds, 2.1% hits; mitochondrial fusion phenotypic screen, WT strain; in the data active means inhibition above about 58%; tested in S. cerevisiae
PMI act: increases human mannose-6-phosphate isomerase activity. purified human PMI, coupled resazurin fluorescence, 20 min; active compounds read high; 1 = vehicle control, 0 substrate-free wells. activation factor at 20 µM. 190,000 compounds, 0.005% hits. AID 1214;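 active means activation factor of 2 or more at 20 µM, relative to plate controls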
L major viab: reduces viability of Leishmania major promastigotes; resazurin fluorescence viability; inhibition, % at 10 µM; 200,000 compounds, 9% hits; in the data active means inhibition above about 50%;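 further: promastigotes grown with compound for 44 hours at 28 °C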
Calpain2 inh: inhibitors of pig calpain II | inhibition, % at 16 µM | purified calpain II, fluorogenic peptide substrate, 30 min | 220,000 compounds, 0.37% hits;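 active means inhibition above about 50%, limit read from the data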
Rad51 HR inh: blocks human Rad51 in homologous recombination; Q06609; hRad51 DNA strand exchange, fluorescence dequenching; inhibition, % at 10 µM; 200,000 compounds, 0.085% hits; AID 1385;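 active means inhibition above 40% at the single screening dose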;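 further: 0% = DMSO control wells and 100% = blanks with heterologous ssDNA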
Target sequence (Q06609 whole entry, looked up): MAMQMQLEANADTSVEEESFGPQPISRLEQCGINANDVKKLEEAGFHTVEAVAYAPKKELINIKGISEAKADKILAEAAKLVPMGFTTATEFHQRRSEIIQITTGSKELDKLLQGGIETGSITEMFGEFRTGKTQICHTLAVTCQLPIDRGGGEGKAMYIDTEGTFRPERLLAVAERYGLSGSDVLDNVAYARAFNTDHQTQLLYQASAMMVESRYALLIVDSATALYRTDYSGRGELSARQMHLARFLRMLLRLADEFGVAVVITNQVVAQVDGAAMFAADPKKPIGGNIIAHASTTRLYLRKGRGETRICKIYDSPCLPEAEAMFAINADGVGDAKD
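material = hRad51 filaments on single-stranded DNA | timing = filaments 15 min 37 °C, then compound 30 min | signal = FRET fluorescence dequenching, excitation 485 nm, emission 520 nm | benchmarks = control wells and blank wells on each plate | evaluation = percent inhibition relative to plate controls and blanks | compound = 10 µM final, single point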
PMI act hi M6P: PMI (human) activation, high substrate | coupled PMI enzyme assay, resazurin fluorescence, 20 min; active compounds read high; 1 = untreated enzyme, 0 = substrate-free blank | activation factor at 20 µM | 190,000 compounds, 0.34% hits | AID 1216;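 active means activation factor of 2 or more at 20 µM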
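Material: human phosphomannose isomerase with PGI, G6PDH, diaphorase coupling enzymes; amount: PMI at 15 ng/mL final; also added: Mannose-6-phosphate 1.0 mM (near-saturating) plus 0.22 mM NADP+; incubation: enzyme reaction with compound 20 min at room temperature; signal: resorufin fluorescence (Ex 544/Em 590 nm) from resazurin via diaphorase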
Active calls of the source: *; i = inactive; . = no result given.

SMILES | WT yeast gro inh | PMI act | L major viab | Calpain2 inh | Rad51 HR inh | PMI act hi M6P
CCCNC(=O)N1CCN(S(C)(=O)=O)CC1 | -8 | 0.9 | -7 | -2 | -5 | 0.9
Cc1ccc(CN2C3=NCCCN3c3ccccc32)cc1 | 10 | 1 | 6 | 13 | -7 | 1
CCc1cc(-c2n[nH]c(=S)n2Cc2ccccc2)cs1 | 65* | 0.9 | -9 | 17 | . | 0.9
OCC1CCCN(c2ncnc3scc(-c4ccccc4)c23)C1 (stereo not drawn) | -13 | 1 | -1 | -12 | -2 | 1
COc1ccc(N2CCN(C(c3nnnn3C3CCCC3)C(C)C)CC2)cc1 (stereo not drawn) | 2 | 1 | -1 | -16 | -1 | 0.9
CCC1Cc2c(nc(N)c3c(N)nc(N4CCCCC4)c(C#N)c23)O1 (stereo not drawn) | -11 | 0.8 | 51* | i | -13 | 0.4
CCCOc1c(Br)cc(C2C3=C(CCCC3=O)N(C)C3=C2C(=O)CCC3)cc1OC | 12 | 1.3 | 97* | i | -2 | 1.2
COc1ccccc1C(=O)Nc1ccc(Br)cc1C | 6 | 0.8 | 5 | -9 | . | 0.8
Cc1cc2nc(Sc3c([N+](=O)[O-])nc(C)n3Cc3ccccc3)[nH]c2cc1C | 28 | 1 | 93* | 16 | -1 | 1
C/C=C/c1ccc(OCCOc2cc(C=O)ccc2OC)c(OC)c1 | 5 | 1 | 85* | -36 | -1 | 1
CCNC(=S)Nc1ccc(OCC)cc1 | 16 | 1 | 65* | 20 | -2 | 1
CCOC(=O)C(=O)NNc1ccc(Cl)cc1 | 62 | 1.7 | 26 | -16 | 1 | 2.5*
Cn1cccc1/C=C1\Cc2ccccc2C1=O | 23 | 1 | -2 | -9 | -32 | 0.9
Cc1ccccc1-n1nnnc1SCC(=O)N(C)C1CCS(=O)(=O)C1 (stereo not drawn) | 5 | 1 | -3 | -3 | 2 | 1
CSc1cccc(NC(=O)/C=C/c2cccc(Cl)c2)c1 | 83* | 0.9 | 3 | 22 | . | 0.9
CC1(C)CC(=O)C2=C(C1)NC1=C(C(=O)c3ccccc31)C2c1ccccc1 (stereo not drawn) | 11 | 0.8 | 89* | -13 | . | 0.9
Cc1cc(NC(=O)CN2CCN(C/C=C/c3ccccc3)CC2)c([N+](=O)[O-])cc1C | 9 | 0.9 | 85* | -90 | 0 | 0.9
Cc1ccc(C2=N/C(=C\c3cccnc3)C(=O)O2)cc1 | 12 | 1 | 66* | 15 | -2 | 1
Cc1ccn2cc(C(=O)Nc3nnc(C)s3)nc2c1 | 5 | 0.7 | -3 | -95 | -9 | 0.5
C/C(=N\NC(=O)C(C)Oc1ccc([N+](=O)[O-])cc1)c1ccccn1 (stereo not drawn) | 2 | 1.1 | 100* | 8 | . | 1.1
COc1ccc(CCNC(=O)COc2ccc(N(C)S(=O)(=O)c3ccc(C)cc3)cc2)cc1 | 14 | 1 | 6 | 4 | . | 1
CN(C)C=Nc1ncc2c3ccccc3n(CCN(C)C)c2c1C#N | 2 | 0.9 | 98* | -95 | -1 | 0.8
Cc1ccc(S(=O)(=O)N(CC(O)CN2CCCCC2)c2ccccc2)cc1 (stereo not drawn) | 2 | 1 | 0 | -11 | 6 | 1
Cn1c(=O)c([N+](=O)[O-])c(NCC2CCCO2)c2ccccc21 (stereo not drawn) | . | . | . | 23 | -1 | .
O=C(CN1C(=O)c2cccc3cccc1c23)N1CCN(Cc2ccc3c(c2)OCO3)CC1 | 13 | 0.9 | 88* | -117 | -2 | 0.8
SMILES | WT yeast gro inh | PMI act | L major viab | Calpain2 inh | Rad51 HR inh | PMI act hi M6P
O=C1Cc2ccccc2Sc2c(OCCN3CCCCC3)cccc21 | 27 | 0.9 | 100* | -17 | 3 | 0.7
Cn1c(=O)c2c(SCc3cccnc3)nc(C3CC3)nc2n(C)c1=O | 5 | 1.1 | 53* | 1 | -4 | 1.1
COC(=O)/C(=C/c1ccco1)NC(=O)c1ccco1 | -8 | 1.1 | 80* | 5 | -8 | 0.9
COc1cc(OC)cc(N(C(=O)C2COc3ccccc3O2)C(C(=O)NC2CCCCC2)c2ccc(O)cc2)c1 (stereo not drawn) | 7 | 0.7 | 64* | -64 | 4 | 0.8
COc1ccc(C(O)C(CN2CCOCC2)c2ccccc2)cc1 (stereo not drawn) | -4 | 1 | 89* | -6 | -12 | 1
CN(C)c1ccc(/C=C2/C(=O)N(c3ccc([N+](=O)[O-])cc3)N=C2N2CCOCC2)cc1 | 17 | 0.9 | -5 | -20 | 9 | 0.7
CC(=O)N1CCc2c(sc(NC(=O)c3ccc4c(c3)OCCO4)c2C#N)C1 | 14 | 0.8 | 54* | -20 | -6 | 0.8
COCCn1c(SCC(=O)N2CCc3ccccc3C2)nc2cc(Cl)ccc2c1=O | 15 | 1 | 60* | 1 | 3 | 1
O=C(C1CC1)N1CCc2cc(Br)cc(S(=O)(=O)NC3CCCCC3)c21 | 23 | 0.9 | 3 | 53* | -3 | 1
COc1c(C)cc(C(=O)C2CCCN(Cc3cnc(N4CCOCC4)s3)C2)cc1C (stereo not drawn) | 5 | 1 | 100* | 16 | -4 | 1
O=C(Nc1ccncc1)c1cccs1 | 10 | 1.1 | 59* | -28 | -2 | 1
Cc1ccc(Cl)cc1NC(=O)c1ccc(NC(=O)CCC(=O)O)cc1 | -18 | 1 | 53* | 6 | 4 | 1
Cc1ccc(CN2CCN(/N=C/C=C/c3ccccc3[N+](=O)[O-])CC2)cc1 | 54 | 0.9 | 24 | 2 | 1 | 0.8
CNC(=O)c1[nH]cnc1C(=O)Nc1ccc(C)cc1 | 0 | 0.9 | 1 | 2 | -2 | 0.9
CCC(c1nnnn1CCc1ccccc1)N1CCN(c2ccc(OC)cc2)CC1 (stereo not drawn) | 18 | 0.9 | 96* | -14 | 5 | 0.9
COc1ccc(CNC(=O)Nc2cccc(C(F)(F)F)c2)cc1OC | -10 | 0.8 | 6 | -20 | -7 | 0.8
O=C(NC1CCCCC1)N1CCN(C2CCCCC2)CC1 | -6 | 0.9 | 68* | 13 | -1 | 0.9
C=CCNC(=O)c1ccc([N+](=O)[O-])c(Cl)c1 | -1 | 1 | 1 | -6 | 18 | 1
O=C(CSc1ccccc1)Nc1cccc(NC(=O)c2ccco2)c1 | 29 | 1 | 13 | -6 | . | 1
O=C(NCC(c1cccnc1)N1CCN(c2ccccc2F)CC1)c1ccco1 (stereo not drawn) | -1 | 1 | 89* | -23 | -3 | 1
Cc1ccc(S(=O)(=O)N(Cc2ccccc2)Cc2ccco2)cc1 | 76* | 0.8 | 88* | 26 | 16 | 0.8
C[C@H](N)c1nnc(SCC(N)=O)o1 | . | . | . | -7 | -6 | .
